Data taken from the RNAGym collection of RNA variant scans (doi:10.1126/science.aae0568).
This sample holds only a part of the variants without activity.

B1: tRNA (parent)
chain: GUUCCGUUGGCGUAAUGGUAACGCGUCUCCCUCCUAAGGAGAAGACUGCGGGUUCGAGUCCCGUACGGAACG

Variants of: B1
Experiment: yeast fitness relative to wild type (ratio to wild type); higher = fitter; tRNA-Arg(CCU), competitive growth, 37 C, YPD
Procedure, shortened: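 A pool of Saccharomyces cerevisiae strains, each with a tRNA-Arg(CCU) gene variant at the native genomic locus, was competed in YPD at 37°C for 24 hours across six parallel replicates. The variants had been chemically synthesised at a 3% per-site mutation rate over 69 sites, and gene amplicons before and after competition were read by 100-nucleotide paired-end sequencing. Darwinian fitness relative to wild type rested on changes in genotype frequencies. Genotypes required ≥ 100 starting reads, and estimates < 0.5 were set to 0.5.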

| Variant | yeast fitness |
| --- | --- |
| GCUCCGUUGGCGUAAUGGUAAGGCGUCUCCUUCCUUAGGAGAAGACUGUGGGUUCGAGUCCCGUACGGAACG [U2C C22G C31U A36U C49U] | 0.649 |
| GUUCCGUUGGCGUAAUAGUAAGGCGUCUCCCUUCUAAGGAGAAGACUGCGGGUUCGAGUCCAGUACGGAACG [G17A C22G C33U C62A] | ≤ 0.5 |
| GUUCCGUUGGCGUAGUGGUAACGCGUCUCCCUCCUAAGGAGAAGACCGCGGGUUCGAGUCCCGUACGCAACG [A15G U47C G68C] | ≤ 0.5 |
| GUUCCGUUGGCGUAAUAGUAACGCGUCUCCCUCCUAAGGAGAAGACUGCGGGUUCGAGUCCCGUACGGCACG [G17A A69C] | 0.721 |
| GUUCCGUUGGCGUAAUGGUAACGCGUGUACCUCCUAAGGAGAAGACUGCGGGUUCGAGUCUCGUACGGAACG [C27G C29A C61U] | ≤ 0.5 |
| GUUCCGUUGGCGUAAUGGUAACGCGUCUCCCUCCUAAGGAGAAGUCUGCGGGUUCGAGUCCCGAACGGAACG [A45U U64A] | 0.708 |
| GUUCCGUUGGCGUAAUGGUAACGCGUCUCCCUUCUAAGGAGAUGACUGGCGGUUCGAGUCUCGUAUGGAACG [C33U A43U C49G G50C C61U C66U] | ≤ 0.5 |
| GUUCCGUUGGCGUAAUGGUAACGCGUCUCCCUCCUCGGGAGAAGACUGAGGGUUCGAGUCCCGUACGGAACG [A36C A37G C49A] | 0.541 |
| GUUCUGUUGGCGUGAUGGUAACGCGUCUCCCUCCUAAGGAGAAGACUGCGAGUUCGAGUCCCGUCCGGAACG [C5U A14G G51A A65C] | ≤ 0.5 |
| GUUACGUUGGCGUAAUGGUAACGCGUCUCCCUCCUAAGCACAAGACUGCGGGUUCCAGUCCCGUACGGAACG [C4A G39C G41C G56C] | ≤ 0.5 |
| GUUCCGUUGACGUAAAGGUAACGCGUCUCCCUCCUAAGGAGAAGACUGCGGGUUCGAGUCCCGUGCGGAACG [G10A U16A A65G] | 0.542 |
| GUUCCGUUGGUGUUACGGUAACGCGUCUCCCUCCUAAGGAGAAGACUGCGGGUUCGAGUCCCGUACGGAACG [C11U A14U U16C] | ≤ 0.5 |
| GUUCCGUUGGCGUAAUGGUAAGGCGUCUCCAUCCUAAGGAGAGGACUGCGGGUUCGAGUCCCGUACGGUACG [C22G C31A A43G A69U] | ≤ 0.5 |
| GUCCCGUUGGCGUAAUGGUAACGCGUCUCCCUCCUAAGGAGAAGACUGCGGGUUCGCGUCCCGUACGGAACG [U3C A57C] | 0.504 |
| GUUCCGUUGGAGUAAUGGUAACGCGUCUCCCUCCUAAGGAGAAGAUUGCGGGUUCGAGUCCCGCACGGAACG [C11A C46U U64C] | ≤ 0.5 |
| GUUCCGUUGGCGUAAUGGUAGCGCGUCUCCCUCCUAAGGAGAAGACGGCGGGUUCGAGUCCCGUACGGAACG [A21G U47G] | 0.525 |
| GUUCCGUUGGCGUAAUGGUAACGCGUCUCCCUCCUAAGGAGAAGACUGCGGGUUUGAACCCUGUACGGAACG [C55U G58A U59C C62U] | ≤ 0.5 |
| GUGCCGUUGGCGUAAUGGUAACGCGUCUCCUUCCUAAGGAGAAGACUGUGGGUUCGAGUCCCGUACGGAACG [U3G C31U C49U] | 0.681 |
| GUUCCGUUGGCGAAAUGGUAACGCGUCUCCCUCCUAAGGAGAAGAUUGCGGGUUCGAGUCCCGUACCGAACG [U13A C46U G67C] | 0.53 |

| Variant | yeast fitness |
| --- | --- |
| GUUUCGUUGGCGUAAUCGUAACGCGUCUCCCUCCUAAGGAGAAGACUGGCGGUUCGAGUCCCGUACGGAACG [C4U G17C C49G G50C] | 0.652 |
| GUUCCGUUGGCGUAAUGGUAACGAGUCUCCCUCCUAAGAAGAAGACUGCGGGUUCGAGUCCCGUACGGAACG [C24A G39A] | 0.66 |
| GUUCCGUUGGCGAAAUGGUAAUGCGUCUCCCUCCUAAGGAGAAGACUGCGGGUUCGAGUCCCGUACGGAACG [U13A C22U] | 0.859 |
| GUCCCGUUGGAGUAAUGGUAACGCGUCUCCAUCCUAAGGAGAAGACUGGGGGUUCGACUCCCGUACGGAACG [U3C C11A C31A C49G G58C] | ≤ 0.5 |
| GUUCCGUUGGCGUAAGGGUAACGCGUCUCCCUCCUAAGGAGAAGACUGCGGGUUCGAGUCCCGUAUGGAACG [U16G C66U] | 0.875 |
| GUUCCGUUGGCAAAAUGGUAACGCGUCUCCCUCCUAAGGAGAAGACUGCGGGUUCGAGUCCCGUCCGGAACG [G12A U13A A65C] | ≤ 0.5 |
| GUUCCGUUGGCGUAAUGGUUACGCGUCUCCCUCCUAAGGAGAAGACUGCGGGUUCGAGACCCGUACGGAACG [A20U U59A] | 0.847 |
| GUUCCAUUGGCGUAAUGCUAAGGCGUCUCCCUCCUAAGGAGAAGACUGCGGGUUCGAGUCCCGUCCGGAACG [G6A G18C C22G A65C] | ≤ 0.5 |
| GUUCCGUUGGCGUAAUGGUAGCGCGCGUCCCUCCUAAGGAGAAGACUCCGGGUUCGAGUCCCGUACAGAACG [A21G U26C C27G G48C G67A] | ≤ 0.5 |
| GUUCCGUUGGCGUAAUGGUAUCGCGUCUCCCUCAUAAGGAGAAGACUGCGGGUACGAGUCCAGUACGGAGCG [A21U C34A U54A C62A A70G] | ≤ 0.5 |
| GUUCCGUUGGCGUAAAGGUAACGAGUCUCGCUCUUAAGGAGAAGACUGCGGGUUCCAGUCCCGUACGGAACG [U16A C24A C30G C34U G56C] | 0.634 |
| GUUCCGUUGGCGUAAUGGUAACGCGUCUCCCUCCUAAGGAGAUGACUGCGGGUUCAAGUCCCGUAGGGAACG [A43U G56A C66G] | 0.553 |
| GUUACGUUCGCGUAAUGGUAACGCGUCUCACUCCUAAGAAGAAGACUGCGGGUUCGAGUCGCGUACGGAACG [C4A G9C C30A G39A C61G] | ≤ 0.5 |
| GUUGCGUUGGGGUAAUGGUAACGCGUCUCCCUCCUAAGGAGAAGACUGCGGGUUUGAGUCACGUACAGAACG [C4G C11G C55U C61A G67A] | ≤ 0.5 |
| GUUCAGUUGGCGUAAUGGUAACGCGUCUCACUCCUAAGGAGAAAACUGCGGGUUCGAGUCCCGUACGGAACG [C5A C30A G44A] | 0.584 |
| GUUCCGUUGGCGUAAUGGUAACGCGUCUCCCUCGUAAGGAGAAGACUGCCGGUUCGAGUCCAGUACGGAACG [C34G G50C C62A] | ≤ 0.5 |
| GUUCCGUUGGCGUAAUGGUAACGCGUCUCCCUCCUAAGGAGAAGACUGCGGGUUCGAGAUCCGUACGGAACG [U59A C60U] | 0.74 |
| GUUUCGUUGGCGUAAUGGAAACGCGUCUCCCUCCUAAGGAGAACACUGCGGGGUCGAGUCCCGUACGGAACG [C4U U19A G44C U53G] | ≤ 0.5 |
